Measured values from ChEMBL document CHEMBL1142420, “Synthesis and DNA-cleaving activity of lactenediynes conjugated with DNA-complexing moieties” (2008).

Experiments:
DU-145 = experiment: Cytotoxicity against human DU145 cells after 48 hrs by SRB assay; assay type: functional; details: DU-145, 48 h
In short: (§1)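 Run at NCI: cell lines exposed 48 h to a range of concentrations, with untreated controls under identical conditions. Growth measured by sulforhodamine B staining with colorimetric read-out. Percent growth computed from test, time-zero and control absorbances. GI50, TGI and LC50 read from PG versus log10 molar concentration as the concentrations giving PG = 50, 0 and -50.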

A549 = experiment: Cytotoxicity against human A549 cells after 48 hrs by SRB assay; assay type: functional; details: A549, 48 h; in short: as §1
CAKI-1 = experiment: Cytotoxicity against human CAKI1 cells after 48 hrs by SRB assay; assay type: functional; details: CAKI-1, 48 h; in short: as §1
TK-10 = experiment: Cytotoxicity against human TK10 cells after 48 hrs by SRB assay; assay type: functional; details: TK-10, 48 h; in short: as §1
NCI-H23 = experiment: Cytotoxicity against human NCI-H23 cells after 48 hrs by SRB assay; assay type: functional; details: NCI-H23, 48 h, read-out: Log LC50 (the source's name) (converted)
In short: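 Run at NCI: cells exposed 48 h to a range of concentrations, with untreated controls under identical conditions. Growth measured by sulforhodamine B staining with colorimetric read-out. Percent growth (PG) calculated from absorbance at 48 h with drug, at time zero, and at 48 h without drug. Log molar concentration plotted against PG; GI50 at PG = 50, TGI at PG = 0, LC50 at PG = −50.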

M14 = experiment: Cytotoxicity against human M14 cells after 48 hrs by SRB assay; assay type: functional; details: M14, 48 h; in short: as §1
ACHN = experiment: Cytotoxicity against human ACHN cells after 48 hrs by SRB assay; assay type: functional; in short: as §1
T47D = experiment: Cytotoxicity against human T47D cells after 48 hrs by SRB assay; assay type: functional; in short: as §1
[1] = Cytotoxicity against human HS 578T cells after 48 hrs by SRB assay; assay type: functional; in short: as §1
U-251 = experiment: Cytotoxicity against human U251 cells after 48 hrs by SRB assay; assay type: functional; details: U-251, 48 h; in short: as §1
SK-OV-3 = experiment: Cytotoxicity against human SKOV3 cells after 48 hrs by SRB assay; assay type: functional; details: SK-OV-3, 48 h; in short: as §1
UO-31 = experiment: Cytotoxicity against human UO31 cells after 48 hrs by SRB assay; assay type: functional; details: UO-31, 48 h; in short: as §1
HCT-15 = experiment: Cytotoxicity against human HCT15 cells after 48 hrs by SRB assay; assay type: functional; details: HCT-15, 48 h; in short: as §1
Escherichia coli = experiment: Induction of plasmid pBR322 DNA cleavage assessed as concentration required to cleave 50% of DNA after 24 hrs by gel electrophoresis
In short: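 Supercoiled pBR322 (90% form I) diluted to 50 µg/mL (75 µM/bp) in pH 7.5 Tris 40 mM/EDTA 4 mM. Incubated 24 h at 37 °C, then run on agarose gel with ethidium bromide and viewed at 302 nm. Form I versus II+III quantified by densitometry after subtracting form II present in the control.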

SNB-75 = experiment: Cytotoxicity against human SNB75 cells after 48 hrs by SRB assay; assay type: functional; details: SNB-75, 48 h; in short: as §1
EKVX = experiment: Cytotoxicity against human EKVX cells after 48 hrs by SRB assay; assay type: functional; in short: as §1
MCF7 = experiment: Cytotoxicity against human MCF7 cells after 48 hrs by SRB assay; assay type: functional; details: MCF7, 48 h; in short: as §1
OVCAR-4 = experiment: Cytotoxicity against human OVCAR4 cells after 48 hrs by SRB assay; assay type: functional; details: OVCAR-4, 48 h; in short: as §1
SW-620 = experiment: Cytotoxicity against human SW620 cells after 48 hrs by SRB assay; assay type: functional; details: SW-620, 48 h; in short: as §1
SF-295 = experiment: Cytotoxicity against human SF295 cells after 48 hrs by SRB assay; assay type: functional; details: SF-295, 48 h; in short: as §1
OVCAR-5 = experiment: Cytotoxicity against human OVCAR5 cells after 48 hrs by SRB assay; assay type: functional; details: OVCAR-5, 48 h; in short: as §1
IGROV-1 = experiment: Cytotoxicity against human IGROV1 cells after 48 hrs by SRB assay; assay type: functional; details: IGROV-1, 48 h; in short: as §1
OVCAR-3 = experiment: Cytotoxicity against human OVCAR-3 cells after 48 hrs by SRB assay; assay type: functional; details: OVCAR-3, 48 h; in short: as §1
HOP-62 = experiment: Cytotoxicity against human HOP62 cells after 48 hrs by SRB assay; assay type: functional; details: HOP-62, 48 h; in short: as §1
A498 = experiment: Cytotoxicity against human A498 cells after 48 hrs by SRB assay; assay type: functional; details: A498, 48 h; in short: as §1
RPMI-8226 = experiment: Cytotoxicity against human RPMI8226 cells after 48 hrs by SRB assay; assay type: functional; details: RPMI-8226, 48 h; in short: as §1
RXF 393 = experiment: Cytotoxicity against human […] cells after 48 hrs by SRB assay; assay type: functional; details: RXF 393, 48 h; in short: as §1
UACC-62 = experiment: Cytotoxicity against human UACC62 cells after 48 hrs by SRB assay; assay type: functional; details: UACC-62, 48 h; in short: as §1
MDA-MB-231 = experiment: Cytotoxicity against human MDA-MB-231 cells after 48 hrs by SRB assay; assay type: functional; details: MDA-MB-231, 48 h; in short: as §1
[2] = read-out: Log LC50 (the source's name) (converted)

For CC(=O)O[C@@H]1C#C/C=C\C#CC[C@H]2C(=O)N(C(=O)OC(C)(C)C)[C@H]12, the GI50 (DU-145) was 16.2 µM, the CC50 (DU-145; [2]) was > 100 µM and the TGI (DU-145; read-out: Log TGI (converted)) was 56.2 µM. For the same molecule, the GI50 (A549) was 28.2 µM, the CC50 (A549; [2]) was > 100 µM and the TGI (A549; read-out: Log TGI (converted)) was > 100 µM. For the same molecule, the GI50 (CAKI-1) was 0.355 µM, the CC50 (CAKI-1; [2]) was 60.3 µM and the TGI (CAKI-1; read-out: Log TGI (converted)) was 6.46 µM. The GI50 (TK-10) was 35.5 µM, the CC50 (TK-10; [2]) was > 100 µM and the TGI (TK-10; read-out: Log TGI (converted)) was > 100 µM. For the same molecule, the CC50 (NCI-H23) was > 100 µM, the GI50 (M14) was 39.8 µM and the CC50 (M14; [2]) was > 100 µM. The TGI (M14; read-out: Log TGI (converted)) was > 100 µM, the GI50 (ACHN) was 2.63 µM and the CC50 (ACHN; [2]) was > 100 µM. For the same molecule, the TGI (ACHN; read-out: Log TGI (converted)) was 25.7 µM, the GI50 (T47D) was 100 µM and the CC50 (T47D; [2]) was > 100 µM. For the same molecule, the TGI (T47D; read-out: Log TGI (converted)) was > 100 µM, the GI50 [1] was 53.7 µM and the CC50 [1, 2] was > 100 µM. For the same molecule, the TGI ([1]; read-out: Log TGI (converted)) was > 100 µM, the GI50 (U-251) was 16.2 µM and the CC50 (U-251; [2]) was > 100 µM. The TGI (U-251; read-out: Log TGI (converted)) was > 100 µM, the GI50 (SK-OV-3) was 87.1 µM and the CC50 (SK-OV-3; [2]) was > 100 µM. The TGI (SK-OV-3; read-out: Log TGI (converted)) was > 100 µM, the GI50 (UO-31) was 5.89 µM and the CC50 (UO-31; [2]) was > 100 µM. For the same molecule, the TGI (UO-31; read-out: Log TGI (converted)) was > 100 µM, the CC50 (HCT-15; [2]) was > 100 µM and the TGI (HCT-15; read-out: Log TGI (converted)) was > 100 µM. It also gave a GI50 (HCT-15; read-out: pGI50 (converted)) of 40.7 µM, a CS50 (Escherichia coli) of 40 µM and a GI50 (SNB-75) of 38 µM. For the same molecule, the CC50 (SNB-75; [2]) was > 100 µM, the TGI (SNB-75; read-out: Log TGI (converted)) was > 100 µM and the GI50 (EKVX) was > 100 µM. For the same molecule, the CC50 (EKVX; [2]) was > 100 µM, the TGI (EKVX; read-out: Log TGI (converted)) was > 100 µM and the GI50 (MCF7) was 1.1 µM. The CC50 (MCF7; [2]) was > 100 µM, the TGI (MCF7; read-out: Log TGI (converted)) was > 100 µM and the GI50 (OVCAR-4) was > 100 µM. For the same molecule, the CC50 (OVCAR-4; [2]) was > 100 µM, the TGI (OVCAR-4; read-out: Log TGI (converted)) was > 100 µM and the GI50 (SW-620) was 13.5 µM. For the same molecule, the CC50 (SW-620; [2]) was > 100 µM, the TGI (SW-620; read-out: Log TGI (converted)) was > 100 µM and the GI50 (SF-295) was 30.9 µM. For the same molecule, the CC50 (SF-295; [2]) was > 100 µM, the TGI (SF-295; read-out: Log TGI (converted)) was > 100 µM and the GI50 (OVCAR-5) was > 100 µM. The CC50 (OVCAR-5; [2]) was > 100 µM, the TGI (OVCAR-5; read-out: Log TGI (converted)) was > 100 µM and the GI50 (IGROV-1) was 19.5 µM. For the same molecule, the CC50 (IGROV-1; [2]) was > 100 µM, the TGI (IGROV-1; read-out: Log TGI (converted)) was > 100 µM and the GI50 (OVCAR-3) was 61.7 µM. The CC50 (OVCAR-3; [2]) was > 100 µM, the TGI (OVCAR-3; read-out: Log TGI (converted)) was > 100 µM and the GI50 (HOP-62) was 5.01 µM. For the same molecule, the CC50 (HOP-62; [2]) was > 100 µM, the TGI (HOP-62; read-out: Log TGI (converted)) was 38 µM and the GI50 (A498) was 17 µM. The CC50 (A498; [2]) was > 100 µM, the TGI (A498; read-out: Log TGI (converted)) was 97.7 µM and the GI50 (RPMI-8226) was 17.8 µM. The CC50 (RPMI-8226; [2]) was > 100 µM, the TGI (RPMI-8226; read-out: Log TGI (converted)) was > 100 µM and the GI50 (RXF 393) was 20.4 µM. The CC50 (RXF 393; [2]) was > 100 µM, the TGI (RXF 393; read-out: Log TGI (converted)) was 69.2 µM and the GI50 (UACC-62) was 21.4 µM. The CC50 (UACC-62; [2]) was > 100 µM, the TGI (UACC-62; read-out: Log TGI (converted)) was > 100 µM and the GI50 (MDA-MB-231) was > 100 µM. For the same molecule, the CC50 (MDA-MB-231; [2]) was > 100 µM and the TGI (MDA-MB-231; read-out: Log TGI (converted)) was > 100 µM.
